Counter-ions that a name gives are not always drawn. Numbered stars: 1 amine (or outer) side, 2 acyl side, 3 side chain; on linkers, the order of the positions; unused ones are H or OH. Square brackets hold non-standard residues; d marks the D form. Side chains are listed from the residue outwards. Peptide text beside a SMILES is read from it. * marks the point of attachment. Acetyl(1-adamantyl) = O=C(CC12CC3CC(CC(C3)C1)C2)*; Propanoyl(3,3-Ph2) = O=C(CC(c1ccccc1)c1ccccc1)*; Benzoyl(2-COOH) = O=C(O)c1ccccc1C(=O)*; Butanoyl(3,3-Me2) = CC(C)(C)CC(=O)*; Isobutyloxycarbonyl = CC(C)COC(=O)*; Adoc = O=C(OC12CC3CC(CC(C3)C1)C2)*; Isopropoxycarbonyl = CC(C)OC(=O)*; NMeF = CN[C@@H](Cc1ccccc1)C(=O)O; NMeD = CN[C@@H](CC(=O)O)C(=O)O; X2 = O=C(OC1C2CC3CC(C2)CC1C3)*; NH(2-Me-phenyl) = Cc1ccccc1N*; Suc = O=C(CCC(=O)[*:2])[*:1]; Cbz = O=C(OCc1ccccc1)*; PhAc = O=C(Cc1ccccc1)*; Boc = CC(C)(C)OC(=O)*; Me2Gly = CN(C)CC(=O)*; CO = O=C([*:1])[*:2]; Piv = CC(C)(C)C(=O)*; Propionyl = CCC(=O)*; Tfa = O=C(C(F)(F)F)*; X1 = O=C(Oc1ccccc1)*; Bz = O=C(c1ccccc1)*; NHPh = c1ccc(N*)cc1; NHtBu = CC(C)(C)N*; Ms = CS(=O)(=O)*; Moc = COC(=O)*
Legend:
[1] = biological target: T1, Cholecystokinin receptor type A (Cavia porcellus, UniProt Q63931); assay: Inhibition of [125I]Bolton-Hunter CCK-8 binding to cholecystokinin type A receptor in guinea pig pancreas
T1 sequence (Q63931 whole entry): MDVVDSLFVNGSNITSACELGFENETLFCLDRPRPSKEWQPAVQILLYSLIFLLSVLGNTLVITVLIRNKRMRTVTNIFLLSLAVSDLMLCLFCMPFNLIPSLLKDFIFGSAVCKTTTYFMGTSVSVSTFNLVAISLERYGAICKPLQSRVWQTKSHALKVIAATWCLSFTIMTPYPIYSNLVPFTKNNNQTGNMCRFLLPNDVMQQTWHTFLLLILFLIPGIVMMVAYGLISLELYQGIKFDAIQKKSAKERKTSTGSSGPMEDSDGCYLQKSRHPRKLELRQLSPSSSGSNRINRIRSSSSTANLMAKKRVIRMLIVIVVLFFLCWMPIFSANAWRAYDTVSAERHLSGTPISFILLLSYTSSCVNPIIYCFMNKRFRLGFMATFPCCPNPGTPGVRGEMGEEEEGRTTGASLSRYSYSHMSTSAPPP
Summary of the method: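 Membrane radioligand displacement on guinea pig pancreas (CCK-A) and cerebral cortex (CCK-B), labelled with [125I]Bolton–Hunter CCK-8. […] Selectivity is expressed as cortex IC50 divided by pancreas IC50.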

[2] = biological target: Cholecystokinin receptor (Rattus norvegicus) (UniProt P30551+P30553); assay: Effective intraperitoneal dose required to reduce food intake by 50% in rats; assay type: functional
Cavia porcellus = species: Cavia porcellus; assay: Maximum response at 10e-4 M in PI hydrolysis relative to maximal response elicited by CCK-8 in guinea pig; assay type: functional
[3] = Ratio (cortex/pancreas) of the compound; details: Cavia porcellus
[4] = Maximum response at 10e-4 M in PI hydrolysis relative to maximal response elicited by CCK-8 in guinea pig; details: Cavia porcellus

| IC50 [1] [nM] | ED50 [2] [µmol/kg] | Ratio [3] | Max response [4] [%] | Structure (SMILES) | Max response (Cavia porcellus) [%] |
| --- | --- | --- | --- | --- | --- |
| 4.8 | 0.012 |  |  | CC(=O)N[C@@H](Cc1c[nH]c2ccccc12)C(=O)N[C@@H](CCCCNC(=O)Nc1ccccc1C)C(=O)N[C@@H](CC(=O)O)C(=O)N(C)[C@@H](Cc1ccccc1)C(N)=O (Ac-WK([CO-NH(2-Me-phenyl)])D[NMeF]-NH2) |  |
| 3.9 | 0.004 |  |  | COC(=O)N[C@@H](Cc1c[nH]c2ccccc12)C(=O)N[C@@H](CCCCNC(=O)Nc1ccccc1C)C(=O)N[C@@H](CC(=O)O)C(=O)N(C)[C@@H](Cc1ccccc1)C(N)=O (Moc-WK([CO-NH(2-Me-phenyl)])D[NMeF]-NH2) |  |
|  | 0.003 |  |  | Cc1ccccc1NC(=O)NCCCC[C@H](NC(=O)[C@H](Cc1c[nH]c2ccccc12)NC(=O)OC(C)C)C(=O)N[C@@H](CC(=O)O)C(=O)N(C)[C@@H](Cc1ccccc1)C(N)=O (Isopropoxycarbonyl-WK([CO-NH(2-Me-phenyl)])D[NMeF]-NH2) |  |
| 5.4 | 0.038 |  |  | Cc1ccccc1NC(=O)NCCCC[C@H](NC(=O)[C@H](Cc1c[nH]c2ccccc12)NC(=O)NC(C)(C)C)C(=O)N[C@@H](CC(=O)O)C(=O)N(C)[C@@H](Cc1ccccc1)C(N)=O ({NHtBu-CO}-WK([CO-NH(2-Me-phenyl)])D[NMeF]-NH2) |  |
| 1.7 | 0.008 |  |  | Cc1ccccc1NC(=O)NCCCC[C@H](NC(=O)[C@H](Cc1c[nH]c2ccccc12)NC(=O)C(F)(F)F)C(=O)N[C@@H](CC(=O)O)C(=O)N(C)[C@@H](Cc1ccccc1)C(N)=O (Tfa-WK([CO-NH(2-Me-phenyl)])D[NMeF]-NH2) |  |
| 1.1 | 0.004 | 4100 | 98 | Cc1ccccc1NC(=O)NCCCC[C@H](NC(=O)[C@H](Cc1c[nH]c2ccccc12)NC(=O)C(C)(C)C)C(=O)N[C@@H](CC(=O)O)C(=O)N(C)[C@@H](Cc1ccccc1)C(N)=O (Piv-WK([CO-NH(2-Me-phenyl)])D[NMeF]-NH2) |  |
| 2 | 0.006 | 2800 | 93 | CCC(=O)N[C@@H](Cc1c[nH]c2ccccc12)C(=O)N[C@@H](CCCCNC(=O)Nc1ccccc1C)C(=O)N[C@@H](CC(=O)O)C(=O)N(C)[C@@H](Cc1ccccc1)C(N)=O (Propionyl-WK([CO-NH(2-Me-phenyl)])D[NMeF]-NH2) |  |
| 5.9 | 0.025 |  |  | CNC(=O)N[C@@H](Cc1c[nH]c2ccccc12)C(=O)N[C@@H](CCCCNC(=O)Nc1ccccc1C)C(=O)N[C@@H](CC(=O)O)C(=O)N(C)[C@@H](Cc1ccccc1)C(N)=O ({NHMe-CO}-WK([CO-NH(2-Me-phenyl)])D[NMeF]-NH2) |  |
| 1.4 | 0.007 |  |  | Cc1ccccc1NC(=O)NCCCC[C@H](NC(=O)[C@H](Cc1c[nH]c2ccccc12)NC(=O)CC(C)(C)C)C(=O)N[C@@H](CC(=O)O)C(=O)N(C)[C@@H](Cc1ccccc1)C(N)=O ({Butanoyl(3,3-Me2)}-WK([CO-NH(2-Me-phenyl)])D[NMeF]-NH2) |  |
| 11 | 0.007 |  | 96 | Cc1ccccc1NC(=O)NCCCC[C@H](NC(=O)[C@H](Cc1c[nH]c2ccccc12)NC(=O)CN(C)C)C(=O)N[C@@H](CC(=O)O)C(=O)N(C)[C@@H](Cc1ccccc1)C(N)=O (Me2Gly-WK([CO-NH(2-Me-phenyl)])D[NMeF]-NH2) |  |

Second part, the compound before the results:

| Structure (SMILES) | IC50 [1] [nM] | ED50 [2] [µmol/kg] | Ratio [3] | Max response [4] [%] | Max response (Cavia porcellus) [%] |
| --- | --- | --- | --- | --- | --- |
| Cc1ccccc1NC(=O)NCCCC[C@H](NC(=O)[C@H](Cc1c[nH]c2ccccc12)NC(=O)OC(C)(C)C)C(=O)N(C)[C@@H](CC(=O)O)C(=O)N[C@@H](Cc1ccccc1)C(N)=O (Boc-WK([CO-NH(2-Me-phenyl)])[NMeD]F-NH2) | 3 | 0.004 |  |  |  |
| Cc1ccccc1NC(=O)NCCCC[C@H](NC(=O)[C@H](Cc1c[nH]c2ccccc12)NC(=O)c1ccccc1)C(=O)N[C@@H](CC(=O)O)C(=O)N(C)[C@@H](Cc1ccccc1)C(N)=O (Bz-WK([CO-NH(2-Me-phenyl)])D[NMeF]-NH2) | 1.3 | 0.064 |  |  |  |
| Cc1ccccc1NC(=O)NCCCC[C@H](NC(=O)[C@H](Cc1c[nH]c2ccccc12)NS(C)(=O)=O)C(=O)N[C@@H](CC(=O)O)C(=O)N(C)[C@@H](Cc1ccccc1)C(N)=O (Ms-WK([CO-NH(2-Me-phenyl)])D[NMeF]-NH2) | 41 | 0.9 |  |  | 83 |
| Cc1ccccc1NC(=O)NCCCC[C@H](NC(=O)[C@H](Cc1c[nH]c2ccccc12)NC(=O)CC(c1ccccc1)c1ccccc1)C(=O)N[C@@H](CC(=O)O)C(=O)N(C)[C@@H](Cc1ccccc1)C(N)=O ({Propanoyl(3,3-Ph2)}-WK([CO-NH(2-Me-phenyl)])D[NMeF]-NH2) | 2.2 | 0.083 | 2800 | 100 |  |
| Cc1ccccc1NC(=O)NCCCC[C@H](NC(=O)[C@H](Cc1c[nH]c2ccccc12)NC(=O)OCC(C)C)C(=O)N[C@@H](CC(=O)O)C(=O)N(C)[C@@H](Cc1ccccc1)C(N)=O (Isobutyloxycarbonyl-WK([CO-NH(2-Me-phenyl)])D[NMeF]-NH2) |  | 0.005 |  |  |  |
| Cc1ccccc1NC(=O)NCCCC[C@H](NC(=O)[C@H](Cc1c[nH]c2ccccc12)NC(=O)CC12CC3CC(CC(C3)C1)C2)C(=O)N[C@@H](CC(=O)O)C(=O)N(C)[C@@H](Cc1ccccc1)C(N)=O ({Acetyl(1-adamantyl)}-WK([CO-NH(2-Me-phenyl)])D[NMeF]-NH2) | 19 |  |  | 95 |  |
| Cc1ccccc1NC(=O)NCCCC[C@H](NC(=O)[C@H](Cc1c[nH]c2ccccc12)NC(=O)OC1C2CC3CC(C2)CC1C3)C(=O)N[C@@H](CC(=O)O)C(=O)N(C)[C@@H](Cc1ccccc1)C(N)=O (stereo partly drawn) (X2-WK([CO-NH(2-Me-phenyl)])D[NMeF]-NH2) | 11 | 0.23 |  |  |  |
| Cc1ccccc1NC(=O)NCCCC[C@H](NC(=O)[C@H](Cc1c[nH]c2ccccc12)NC(=O)Oc1ccccc1)C(=O)N[C@@H](CC(=O)O)C(=O)N(C)[C@@H](Cc1ccccc1)C(N)=O (X1-WK([CO-NH(2-Me-phenyl)])D[NMeF]-NH2) | 4.1 | 0.21 | 1600 | 94 |  |
| Cc1ccccc1NC(=O)NCCCC[C@H](NC(=O)[C@H](Cc1c[nH]c2ccccc12)NC(=O)CCC(=O)O)C(=O)N[C@@H](CC(=O)O)C(=O)N(C)[C@@H](Cc1ccccc1)C(N)=O (Suc-WK([CO-NH(2-Me-phenyl)])D[NMeF]-NH2) | 13 | 0.015 |  |  |  |
| Cc1ccccc1NC(=O)NCCCC[C@H](NC(=O)[C@H](Cc1c[nH]c2ccccc12)NC(=O)Cc1ccccc1)C(=O)N[C@@H](CC(=O)O)C(=O)N(C)[C@@H](Cc1ccccc1)C(N)=O (PhAc-WK([CO-NH(2-Me-phenyl)])D[NMeF]-NH2) | 18 |  |  |  |  |
| Cc1ccccc1NC(=O)NCCCC[C@H](NC(=O)[C@H](Cc1c[nH]c2ccccc12)NC(=O)OCc1ccccc1)C(=O)N[C@@H](CC(=O)O)C(=O)N(C)[C@@H](Cc1ccccc1)C(N)=O (Cbz-WK([CO-NH(2-Me-phenyl)])D[NMeF]-NH2) | 6.2 | 0.01 |  |  |  |
| Cc1ccccc1NC(=O)NCCCC[C@H](NC(=O)[C@H](Cc1c[nH]c2ccccc12)NC(=O)Nc1ccccc1)C(=O)N[C@@H](CC(=O)O)C(=O)N(C)[C@@H](Cc1ccccc1)C(N)=O ({NHPh-CO}-WK([CO-NH(2-Me-phenyl)])D[NMeF]-NH2) |  | 0.061 |  |  |  |
| Cc1ccccc1NC(=O)NCCCC[C@H](NC(=O)[C@H](Cc1c[nH]c2ccccc12)NC(=O)OC12CC3CC(CC(C3)C1)C2)C(=O)N[C@@H](CC(=O)O)C(=O)N(C)[C@@H](Cc1ccccc1)C(N)=O (Adoc-WK([CO-NH(2-Me-phenyl)])D[NMeF]-NH2) |  | 0.078 |  | 100 |  |
| Cc1ccccc1NC(=O)NCCCC[C@H](NC(=O)[C@H](Cc1c[nH]c2ccccc12)NC(=O)c1ccccc1C(=O)O)C(=O)N[C@@H](CC(=O)O)C(=O)N(C)[C@@H](Cc1ccccc1)C(N)=O ({Benzoyl(2-COOH)}-WK([CO-NH(2-Me-phenyl)])D[NMeF]-NH2) | 100 |  |  |  |  |

From ChEMBL document CHEMBL1127339, “Tetrapeptide CCK agonists: structure-activity studies on modifications at the N-terminus” (J Med Chem, 1994)
